# Screens (PubChem)
# RanGTP-Imp inh: disruptors of Ran-importin-beta complex formation – biochemical, FRET, CFP-Ran, YFP-importin-beta, homogeneous, primary screen; cell-free CFP-Ran/YFP-importin-beta FRET ratio; AID 2216; inhibition, % (concentration not given with the values); hit rate 1.1% among 300,000;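 active = more than half of the replicate wells show a fall in the fluorescence ratio signal beyond about 16%, limit read from the data, passing the limit was not always enough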;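 note: 0% = DMSO wells and 100% = Ran loaded with GDP instead of GTP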
# FAS-TE inh: inhibitors of human fatty acid synthase thioesterase domain; inhibition, % at 15 µM; AID 602261; recombinant FAS-TE, OMFH fluorogenic substrate, fluorescence endpoint; hit rate 0.67% among 360,000;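 active = compounds whose normalised, plate-corrected inhibition of enzyme fluorescence in the single-dose primary screen is 50% or more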;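 note: 0% = DMSO with enzyme and 100% = substrate without enzyme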
# Target sequence (P49327 whole entry, looked up, the tested form may be a part): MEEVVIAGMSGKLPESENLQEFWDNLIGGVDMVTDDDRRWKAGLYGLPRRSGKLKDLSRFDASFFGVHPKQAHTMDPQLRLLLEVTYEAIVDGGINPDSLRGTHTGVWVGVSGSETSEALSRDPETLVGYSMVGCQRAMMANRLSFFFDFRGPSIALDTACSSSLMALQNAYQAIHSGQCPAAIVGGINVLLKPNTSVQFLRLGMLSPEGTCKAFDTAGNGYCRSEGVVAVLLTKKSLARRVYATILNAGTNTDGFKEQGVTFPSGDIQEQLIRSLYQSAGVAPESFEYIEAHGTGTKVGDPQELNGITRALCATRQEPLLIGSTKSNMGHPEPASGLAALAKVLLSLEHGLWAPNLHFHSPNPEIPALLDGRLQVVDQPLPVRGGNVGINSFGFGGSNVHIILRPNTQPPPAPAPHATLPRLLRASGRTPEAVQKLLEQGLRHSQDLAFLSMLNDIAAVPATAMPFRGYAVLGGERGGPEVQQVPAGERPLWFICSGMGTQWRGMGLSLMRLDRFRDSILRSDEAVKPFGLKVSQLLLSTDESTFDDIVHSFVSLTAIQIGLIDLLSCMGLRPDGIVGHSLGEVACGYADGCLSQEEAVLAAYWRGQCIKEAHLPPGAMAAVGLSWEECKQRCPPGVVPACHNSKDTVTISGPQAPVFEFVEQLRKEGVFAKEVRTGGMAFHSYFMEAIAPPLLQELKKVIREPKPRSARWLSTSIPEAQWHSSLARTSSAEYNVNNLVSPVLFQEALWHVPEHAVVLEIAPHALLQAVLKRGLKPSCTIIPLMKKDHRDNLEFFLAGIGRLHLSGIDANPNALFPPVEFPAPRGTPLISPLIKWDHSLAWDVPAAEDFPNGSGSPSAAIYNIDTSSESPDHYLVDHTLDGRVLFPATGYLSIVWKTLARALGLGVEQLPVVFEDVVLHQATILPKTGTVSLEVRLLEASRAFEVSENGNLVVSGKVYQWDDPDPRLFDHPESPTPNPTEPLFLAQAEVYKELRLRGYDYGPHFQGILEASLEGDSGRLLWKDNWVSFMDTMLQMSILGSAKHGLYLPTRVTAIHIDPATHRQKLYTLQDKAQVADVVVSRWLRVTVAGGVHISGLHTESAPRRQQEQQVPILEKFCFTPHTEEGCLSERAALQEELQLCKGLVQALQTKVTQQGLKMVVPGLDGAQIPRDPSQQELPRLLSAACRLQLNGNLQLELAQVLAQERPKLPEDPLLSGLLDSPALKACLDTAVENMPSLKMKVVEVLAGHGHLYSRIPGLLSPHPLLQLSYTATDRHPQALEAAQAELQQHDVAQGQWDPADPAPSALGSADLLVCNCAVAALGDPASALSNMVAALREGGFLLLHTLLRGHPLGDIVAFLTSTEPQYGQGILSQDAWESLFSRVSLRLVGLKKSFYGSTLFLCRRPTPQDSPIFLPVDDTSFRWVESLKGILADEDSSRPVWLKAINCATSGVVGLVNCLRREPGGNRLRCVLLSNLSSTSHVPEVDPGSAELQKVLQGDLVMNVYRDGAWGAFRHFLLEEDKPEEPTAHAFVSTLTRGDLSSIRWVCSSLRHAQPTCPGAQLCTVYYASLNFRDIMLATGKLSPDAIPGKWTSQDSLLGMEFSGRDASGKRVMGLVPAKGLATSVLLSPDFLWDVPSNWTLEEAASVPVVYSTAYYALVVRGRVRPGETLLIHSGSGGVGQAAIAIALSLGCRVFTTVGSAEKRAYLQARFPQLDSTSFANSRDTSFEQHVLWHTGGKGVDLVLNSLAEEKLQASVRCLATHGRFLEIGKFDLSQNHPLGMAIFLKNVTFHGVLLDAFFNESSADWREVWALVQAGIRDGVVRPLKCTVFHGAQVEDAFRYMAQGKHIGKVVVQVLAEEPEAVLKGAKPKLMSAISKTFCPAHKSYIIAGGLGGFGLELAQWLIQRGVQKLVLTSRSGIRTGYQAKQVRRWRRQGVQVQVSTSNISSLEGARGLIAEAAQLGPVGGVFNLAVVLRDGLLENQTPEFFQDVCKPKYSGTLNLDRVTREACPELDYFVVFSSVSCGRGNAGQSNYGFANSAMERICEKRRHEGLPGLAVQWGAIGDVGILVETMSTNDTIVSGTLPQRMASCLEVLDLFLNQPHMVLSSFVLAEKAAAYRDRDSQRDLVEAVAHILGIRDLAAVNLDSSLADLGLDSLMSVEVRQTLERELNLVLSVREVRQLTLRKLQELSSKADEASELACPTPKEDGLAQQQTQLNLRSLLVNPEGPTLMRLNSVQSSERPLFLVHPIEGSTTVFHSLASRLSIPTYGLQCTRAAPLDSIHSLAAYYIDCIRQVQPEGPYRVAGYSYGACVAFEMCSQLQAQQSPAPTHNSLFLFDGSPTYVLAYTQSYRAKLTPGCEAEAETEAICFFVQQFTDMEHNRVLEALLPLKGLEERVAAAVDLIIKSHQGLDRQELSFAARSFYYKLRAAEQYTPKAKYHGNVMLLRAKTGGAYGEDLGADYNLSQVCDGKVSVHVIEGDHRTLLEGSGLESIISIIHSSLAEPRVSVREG
# Runt-CBFb FRET: Runt domain-CBFb interaction inhibition; Cerulean-Runt/Venus-CBFb FRET ratio 530/480, 1 h; Q01196+Q13951; hit rate 0.46% among 220,000; inhibition, % at 20 µM;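 active = inhibition over about 50% at 20 µM in the single-dose screen, limit read from the data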;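 note: 0% = DMSO wells and 100% = excess unlabeled CBFb competitor control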
#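 Doses: 20 µM compound in 1% DMSO | Material: Cerulean-labeled Runt domain protein | Amount: Each fluorescent fusion protein 100 nM | Schedule: Two 1 h room-temperature incubations shielded from light | Measured by: FRET fluorescence | Evaluation: Loss of energy transfer signal | Controls: Unlabeled CBFb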
# Runt-SMMHC FRET: blocks binding of human RUNX1 Runt domain to CBFb-SMMHC; Q01196+Q13951; Cerulean-Runt/Venus-CBFb-SMMHC FRET ratio 530/480, 1 h; inhibition, % at 20 µM; hit rate 0.74% among 220,000;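 active = mean inhibition across duplicate retests at 20 µM reaching about 50%, limit read from the data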;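 note: 0% = DMSO wells and 100% = wells with excess untagged CBFb-SMMHC; inhibitors lower the FRET ratio by blocking Runt binding to CBFb-SMMHC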
# Calpain2 inh: inhibitors of pig calpain II. purified calpain II, fluorogenic peptide substrate, 30 min. inhibition, % at 16 µM. hit rate 0.37% among 220,000;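 active = inhibition above about 50%, limit read from the data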
# * = called active by the depositor; i = inactive; ? = inconclusive; / = not tested or not shown. Rows were chosen to be rich in hits. Some 2.1% of all compounds tested hit in one or more screens of this group.
SMILES,RanGTP-Imp inh,FAS-TE inh,Runt-CBFb FRET,Runt-SMMHC FRET,Calpain2 inh
COc1ccc(OC)c(C2C3CN(C(C)C)CC=C3C(C#N)=C(N)C2(C#N)C#N)c1 (centres undefined),31*,-3,42,79*,-8
Cc1cccc(-c2cc3nc(-c4ccccc4)cc(N4CCC5(CC4)OCCO5)n3n2)c1,5,33,-1,9,-146
CC(C)(C)CCN1CCC(CN2CCNC(=O)C2=O)CC1,/,-11,/,/,/
Cc1cc(=O)oc2cc3c(cc12)OCCO3,?,-4,-2,-5,-256
O=C(NC1CCCCCCC1)c1ccccc1O,1,0,1,0,-72
C=CC[C@H](CC(=O)NCCO)C(=O)NCCOC(=O)[C@@H](CC=C)CC(=O)OC(C)(C)C,/,-14,/,/,/
CN1C(=O)N(C)c2ccc(C=O)c3cccc1c23,-6,13,59*,92*,-158
Cc1ccc(CNC(=O)c2cc3c(=O)n4ccccc4nc3n(CC3CCCO3)c2=N)cc1 (centres undefined),-10,1,18,63*,i
Cc1ccccc1NC(=O)c1cc2c(=O)n3cccc(C)c3nc2s1,84*,-1,/,/,/
O=C(NCc1ccc(F)cc1)c1noc2c1CCCCC2,6,1,-1,-2,11
COc1ccc(C2=CC3=C(Br)C(=O)C(C)(OC(=O)C4CCCC4)C(=O)C3=CO2)cc1 (centres undefined),-5,-2,64*,18,-41
Cc1ccc(C(=O)Oc2cccc(-n3cnnn3)c2)cc1,10,31,0,-5,62*
Cc1cc(N2C(=O)C(O)=C(C(=O)c3cc4ccccc4o3)C2c2cccs2)no1 (centres undefined),42*,1,/,/,/
COCCCN1C2=C(C(=O)CC(C)(C)C2)C(c2ccc(O)c(OC)c2)C2=C1CC(C)(C)CC2=O,0,-4,/,/,/
C=CCNC(=O)C1CCN(c2ccc(S(=O)(=O)N3CCOCC3)cc2[N+](=O)[O-])CC1,-2,-8,-2,-3,8
CC1CN(c2nc3ccccn3c(=O)c2/C=C(\C#N)C(=O)N2CCOCC2)CC(C)O1 (centres undefined),1,-2,-2,-2,7
O=c1c2ccccc2nc(SCc2cn3ccsc3n2)n1-c1ccccc1F,-6,16,0,-2,52*
Cc1ccc2c(n1)sc1c(-c3ccccc3)c(C#N)c(N)nc12,56*,12,18,100*,-250
Cn1c(=O)c(C(=O)c2ccccc2)nc2ccccc21,-3,1,-2,-3,24
CCOC(=O)C1CCCc2c1[nH]c1c(C(N)=O)cccc21 (centres undefined),25*,-9,1,4,-11
COc1cc(C2SCC(=O)N2Cc2ccccc2)ccc1O (centres undefined),17*,-3,/,/,/
CN1C(=O)N(C)c2ccc(Br)c3cccc1c23,4,12,/,/,/
CC1CCN(S(=O)(=O)c2ccc(C(=O)N3CCCC(C(F)(F)F)C3)cc2)CC1 (centres undefined),5,9,/,/,/
O=C(NCCS(=O)(=O)N1CCC2(CC1)OCCO2)c1ccccc1,2,-8,/,/,/
CN1CCc2c(sc3c2C(=O)NC(c2ccc(-c4cccc(Cl)c4)o2)N3)C1 (centres undefined),103*,0,115*,85*,-69
SMILES,RanGTP-Imp inh,FAS-TE inh,Runt-CBFb FRET,Runt-SMMHC FRET,Calpain2 inh
CCc1ccc(-c2cnc3nc[nH]c(=O)c3n2)cc1,15*,-6,/,/,/
Cc1ccc(-c2cc3nc(C)cc(NCc4ccco4)n3n2)cc1,38*,17,5,14,-23
N#Cc1c(NC(=S)NC(=O)c2ccccc2)sc2c1CCC2,5,-6,39,28,-24
CCc1cccc(N(C(=O)c2csnn2)C(C(=O)NC2CCCCC2)c2cccnc2)c1 (centres undefined),0,-2,/,/,/
O=S(=O)(c1cccc(Cl)c1Cl)N1CCN(C(=S)NCCCN2CCOCC2)CC1,25*,4,-1,2,-23
COc1ccc(-c2cc(C(F)(F)F)c(C#N)c(=O)[nH]2)cc1,49*,-2,45,105*,-312
CCOC1=C2[C@@H](CN(S(=O)(=O)c3ccc(C)cc3)[C@H]2c2cccc3ccccc23)[C@H]2C(=O)NC(=O)[C@H]2C1,/,13,/,/,/
CCN1CCc2c(sc(NC(=O)COc3ccccc3)c2C(=O)OC)C1,87*,2,/,/,/
CC(=O)Nc1sc2c(c1C#N)CCN(Cc1ccccc1)C2,75*,-7,/,/,/
C=CCn1c(=N)c(C(=O)OC)cc2c(=O)n3cccc(C)c3nc21,/,/,52*,58*,/
COCCn1c(C)cc2c(c1=O)C(c1ccco1)C(C#N)=C(N)O2 (centres undefined),8,-5,112*,117*,7
COc1cc2nc3n(c(=O)c2cc1OC)-c1cc2ccccc2cc1C(=O)NC3CC(C)C (centres undefined),/,28,/,/,/
COc1ccccc1NC(=O)C/C(C)=N/NC(=O)COc1c(Br)cc(Br)cc1OC,0,12,-7,0,-36
CCN1CCc2c(sc(NC(=S)NC(=O)c3ccccc3)c2C#N)C1,141*,-20,12,-14,-23
Cc1ccccc1-n1c2nc(=O)n(C)c(=O)c-2cc2ccccc21,136*,-2,12,81*,-328
CCOC(=O)c1c(NC(=S)Nc2ccc(C)cc2)sc2c1CCC2,1,5,6,9,0
Oc1c(CN2CCc3ccccc3C2)cc(Cl)c2cccnc12,23*,8,3,-15,35
Cc1ccc(-c2nc(CS(=O)(=O)CC(=O)N3CCN(C)CC3)c(C)o2)cc1,158*,-6,/,/,/
CCOC(=O)c1cc2ccc(OC(=O)c3ccco3)cc2oc1=O,182*,0,18,62*,i
N#C/C(C(=O)Oc1ccccc1)=C1\C=Cc2ccccc2N1,54*,43,34,18,-79
CC1(C2CC2)NC(=O)N(CC(=O)N2CCN(S(=O)(=O)c3ccc(F)c(F)c3)CC2)C1=O (centres undefined),/,-6,/,/,/
COC(=O)CN(C)C(=O)c1ccccc1OC1CCN(S(C)(=O)=O)CC1,5,-6,/,/,/
COCCn1c(-c2ccc(SC)cc2)nc2c1c(=O)[nH]c(=O)n2CC(C)C,0,0,/,/,/
Cc1ccc(N2CC(NS(=O)(=O)c3cccnc3)CC2=O)cc1C (centres undefined),32*,-5,/,/,/
CC(C)(C)OC(=O)NCCCCCNC(=O)c1[nH]cnc1C(=O)N[C@@H](CCCCNC(=O)OC(C)(C)C)C(=O)OC(C)(C)C,1,68*,-10,-4,54*
CN=C(Nc1cccnc1)c1ccccc1,3,-2,/,/,/
